T cruzi repl – blocks replication of Trypanosoma cruzi | T. cruzi beta-gal in NIH3T3, luminescence, 90 h | inhibition, % (no concentration beside the values) | 300,000 tested, 1.4% active | AID 1885;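 active = mean inhibition across valid replicates above about 55%, limit read from the data; inconclusive = mean below that limit but half or more replicates reach it; inactive = mean below it, under half of replicates reach it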;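 also: signal also drops with host cell toxicity which is not excluded here; 0% = plate median of DMSO wells and 100% = zero luminescence signal; higher percent means less beta-gal luminescence so fewer parasites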
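System: mouse NIH/3T3 fibroblasts infected with β-gal-expressing T. cruzi Tulahuen C4 / Input: NIH/3T3 cells, 5,000 per well / Buffer or medium: Low-serum DMEM with 2% FBS / Probe or stimulus: 5000 reporter trypomastigotes per well / Schedule: ≥90 h infection period, 3 h prior cell attachment / Measured by: GalScreen luminescence, 60 min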
Beta cell apopt – beta cell apoptosis inhibition | protection from apoptosis, % (no concentration beside the values) | 300,000 tested, 0.8% active | AID 435005 | INS-1E cytokine-induced death, ATP luminescence, 48 h; percent of positive-control rescue, neutral wells zero;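 active = Every replicate reaches about 75%, or at least half do and their mean reaches it too, limit read from the data; inconclusive = At least half of replicates reach the limit but their mean does not; inactive = Under half of replicates reach the limit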;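 also: 0% = cytokine-treated negative control wells and 100% = positive control rescue; higher means more ATP so stronger rescue from cytokine killing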
CSC inhib – cancer stem cell inhibition. cancer stem cell-like cells viability, luminescence. inhibition, % at 7.5 µM. 300,000 tested, 1.1% active; in the data active = inhibition above about 75%; inconclusive = no clear call, values can overlap the other calls; tested in HMLE shEcad cells
CHOP inhibitor – inhibitors of CHOP induction in ER stress response. AID 2732. CHO-K1 CHOP-promoter luciferase, tunicamycin-induced, 15-18 h. 220,000 tested, 3.8% active. inhibition, % at 10 µM;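 active = compounds that reduced the stress-induced luciferase reporter signal by more than about 70% of percent inhibition, limit read from the data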;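 also: 0% = tunicamycin plus vehicle and 100% = wells without tunicamycin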
GRIN3A LBD mod – modulators (binders) of human NR3A ligand-binding domain; Tm shift relative to glycine control, % at 25 µM; NR3A LBD differential scanning fluorimetry, Tm shift; 0% = protein alone, 100% = glycine-bound protein; AID 1259313; 340,000 tested, 2.5% active;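 active = melting temperature shift of at least 10% of the positive control shift, at one fixed dose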
PREPL inh – human PREPL enzyme inhibition; Q4J6C6; recombinant PREPL, fluorescence polarization activity-based probe; inhibition, % at 5.96 µM; 320,000 tested, 0.68% active; AID 2751; in the data active = inhibition above about 43%;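 also: 0% = enzyme with DMSO and 100% = wells lacking enzyme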
Target sequence (Q4J6C6 whole entry, looked up): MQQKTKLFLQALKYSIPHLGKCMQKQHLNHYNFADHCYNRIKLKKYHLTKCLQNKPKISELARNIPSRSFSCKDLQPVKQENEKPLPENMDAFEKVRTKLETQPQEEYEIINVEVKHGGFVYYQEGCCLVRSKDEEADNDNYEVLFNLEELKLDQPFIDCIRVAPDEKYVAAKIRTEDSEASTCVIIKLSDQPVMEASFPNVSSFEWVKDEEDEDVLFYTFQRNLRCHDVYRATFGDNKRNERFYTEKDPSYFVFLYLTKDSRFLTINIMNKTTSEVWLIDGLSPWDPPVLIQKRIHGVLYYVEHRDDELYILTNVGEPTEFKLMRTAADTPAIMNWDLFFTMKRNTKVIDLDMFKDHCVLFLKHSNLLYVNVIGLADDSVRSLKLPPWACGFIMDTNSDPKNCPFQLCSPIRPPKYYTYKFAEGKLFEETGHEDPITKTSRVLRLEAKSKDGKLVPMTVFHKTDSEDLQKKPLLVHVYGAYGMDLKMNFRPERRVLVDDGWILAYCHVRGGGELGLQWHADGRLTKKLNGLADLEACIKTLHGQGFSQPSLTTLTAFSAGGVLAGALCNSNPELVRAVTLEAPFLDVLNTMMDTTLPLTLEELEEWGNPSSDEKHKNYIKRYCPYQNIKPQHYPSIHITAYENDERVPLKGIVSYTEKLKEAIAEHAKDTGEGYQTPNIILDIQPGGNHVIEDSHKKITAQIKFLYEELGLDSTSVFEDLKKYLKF
The depositor's hits bear a star; ? = inconclusive; · = no result shown. An excerpt weighted towards active compounds, which were near 6.7% of everything screened.

SMILES	T cruzi repl	Beta cell apopt	CSC inhib	CHOP inhibitor	GRIN3A LBD mod	PREPL inh
COC(=O)C1CN(C#N)N(c2ccc(Cl)cc2)C12c1ccccc1-c1ccccc12 (stereo not given)	43	112*	-11	·	3	18
Fc1ccc(CNCCc2ccccc2)cc1	25	-5	5	-15	-2	-12
CN(N=O)c1cc(O)ccc1O	·	·	·	-12	·	·
C1=C(CCNCc2ccccc2)CCCC1	-5	-3	8	52	11*	3
C[C@]12CCC3C(CC[C@H]4C[C@@H](O)CC[C@]34C)C1C[C@@H](Br)[C@H]2O (stereo not given in full)	·	2	-6	·	·	-4
O=C(c1ccccc1)C(CN1CCCC1)c1ccccc1 (stereo not given)	18	92*	49	24	1	0
CCOC(=O)C1(c2ccccc2)CCN(CCC(C#N)(c2ccccc2)c2ccccc2)CC1	40	·	29	·	-1	-10
Cc1ccc(/C=C2/C(=O)NC(=O)N(Cc3ccc(F)cc3)C2=O)o1	-31	0	13	89*	·	5
O=c1c2ccccc2nc(/C=C/c2ccccc2F)n1-c1ccccc1O	-7	14	98*	·	-2	-13
C[C@]12CC[C@H]3C(CCC4(O)CC(O)CC[C@]34C=O)C1=CC[C@H]2c1ccc(=O)oc1 (stereo not given in full)	-2	-6	78*	·	-1	0
COc1ccc(-n2c(CN3CCOCC3)nc3ccccc3c2=O)c(OC)c1	-6	1	-16	·	-1	5
C=CCCC1(C2=CCCCC2)C(=O)NC(=O)NC1=O	·	·	·	·	15*	·
CCC1(c2ccccc2)C(=O)NC(=S)NC1=O	·	·	·	·	11*	·
Oc1ccccc1-[n+]1c(-c2ccccc2)cc(-c2ccccc2)cc1-c1ccccc1	23	42	16	·	-1	-6
Cc1cc(Oc2cc(NN3CCCCC3)c([N+](=O)[O-])cc2[N+](=O)[O-])ccc1[N+](=O)[O-]	12	13	34	·	-7	13
CCCCC/C=C\C/C=C\C/C=C\C/C=C\CCCC(=O)Nc1ccc(O)cc1	20	·	85*	25	·	17
CCCCCn1c(=O)c(C(=O)Nc2nc(CC(=O)OCC)cs2)c(O)c2ccccc21	24	2	-8	92*	0	-4
CCN1C[C@@]2(COC)C3[C@@H](OC)[C@H]4[C@@H]1[C@@]3(C1C[C@@]3(O)[C@H](OC(=O)c5ccccc5)C1[C@]4(OC(C)=O)[C@@H](O)[C@H]3OC)[C@@H](OC)C[C@H]2O (stereo not given in full)	-20	5	-15	·	1	8
COc1ccc(N/N=C/c2c(O)n(-c3ccc(C)c(C)c3)c(=O)[nH]c2=O)cc1	21	-7	117*	16	-1	2
O=C(O)CCCOc1ccc(Cl)cc1Cl	·	·	·	·	-2	·
COc1ccc(-c2cc(-c3ccccc3)[n+](C)c(-c3ccccc3)c2)cc1	55*	109*	-12	-14	-2	13
Cc1ccc(O)c(C(=O)c2cc(C(=O)NCCC(C)C)c(=O)n(CCC(C)C)c2)c1	43	22	-4	37	-6	-4
CC1CCC(C(C)C)C(OC(=O)Cn2c(COc3ccccc3)[n+](C)c3ccccc32)C1 (stereo not given)	73*	106*	98*	92*	-3	22
NC(CP(=O)(O)O)C(=O)O (stereo not given)	·	·	·	-25	·	·
C[C@H]1CCC/C=C/C2C[C@H](O)CC2[C@H](O)/C=C/C(=O)O1 (stereo not given in full)	51	99*	113*	·	0	-2
SMILES	T cruzi repl	Beta cell apopt	CSC inhib	CHOP inhibitor	GRIN3A LBD mod	PREPL inh
Cc1ccc(OCCn2cccc2/C=C2/C(=O)NC(=O)N(Cc3ccco3)C2=O)cc1	1	2	24	-17	-10	-9
CCCCCCn1c(=O)c(C(=O)Nc2nnc(C)s2)c(O)c2ccccc21	-14	-5	25	52	·	-4
C[C@]12CC[C@H](O)C[C@H]1CC[C@@H]1[C@@H]2C[C@@H](O)[C@]2(C)[C@@H](C3=CC(=O)OC3)CC[C@]12O	·	5	84*	·	1	-2
C[C@]12CC[C@H](O)C[C@H]1CC[C@@H]1[C@@H]2CC[C@]2(C)[C@@H](C3=CC(=O)OC3)CC[C@]12O	·	-3	95*	·	-1	5
Nc1ccccc1N=Cc1c(O)n(CCC2=CCCCC2)c(=O)[nH]c1=O	-9	97*	96*	15	-12	2
Oc1ccc2c3c1O[C@H]1[C@@H](O)CC[C@@]4(O)C(C2)N(CC2CCC2)CCC314 (stereo not given in full)	·	·	·	-8	·	·
CNC(=O)Oc1cccc(-c2cn3cc(Cl)ccc3n2)c1	4	-3	16	2	-1	0
O=C1C(Cc2cnc[nH]2)NC(=S)N1c1ccccc1 (stereo not given)	-14	4	0	·	1	·
Nc1ccccc1-[n+]1c(-c2ccccc2)cc(-c2ccccc2)cc1-c1ccccc1	61*	39	7	-16	-1	19
CC12CCC(O)CC1CCC1C2CCC2(C)C(C3=CC(=O)OC3)CCC12O (stereo not given)	·	·	·	·	0	·
c1ccc(Nc2ccc(Nc3ccccc3)cc2)cc1	·	4	27	·	4	36
Cc1cc(=O)oc2c(C)c(OCC(=O)N3CCC(C(=O)O)(c4ccccc4)CC3)ccc12	-9	-2	-9	·	-5	3
CN1CCN(c2nc(N)c(Br)c(Cl)n2)CC1	30	·	-11	15	14*	5
COC(=O)C1=C(c2ccc(F)cc2F)C[C@@H]2CC[C@H]1N2C(=O)NCc1ccc(C(F)(F)F)cc1	·	-2	17	·	-12	-42
CCN1C(=O)/C(=C/c2ccc3c(c2)CCN3CCCCl)C(=O)NC1=S	10	-2	-6	90*	0	11
N#CC(C#N)=C(C#N)c1ccc(Nc2ccccc2)cc1	-24	·	93*	·	-7	-3
Oc1ccc2ccccc2c1CN1CC=C(c2ccccc2)CC1	-75	-1	-9	34	1	9
O=[N+]([O-])c1ccc(Cl)c([N+](=O)[O-])c1	·	14	102*	·	1	0
O=C(CN1C(=O)CN=C(c2ccccc2)c2ccccc21)NCc1ccco1	-7	-3	-3	16	-2	-1
CC(=O)O[C@H]1[C@H]2O[C@]23[C@@H]2CC[C@]4(O)C[C@@H](O)CC[C@]4(C)C2CC[C@]3(C)[C@H]1c1ccc(=O)oc1 (stereo not given in full)	·	0	105*	·	2	1
Cc1nc2cc([N+](=O)[O-])ccc2c(=O)n1-c1cccc(Br)c1	38	-1	2	·	2	9
COc1cc(Br)cc(CN2CCN(C)CC2)c1O	·	-6	-15	12	11*	-2
COc1cc2c(cc1/C=C/[N+](=O)[O-])OCO2	51	·	·	93*	1	·

High-throughput results as filed in PubChem.
